Each block holds one compound with its values, some of them ahead of it. Active and inactive are the calls of the source. No cut-off for these calls is given here.
Assays:
HeLa = test: Antiproliferative activity against human HeLa cells assessed as inhibition of cell proliferation after 72 hrs by MTT assay; format: functional, cell-based; details: for IC50: Homo sapiens, HeLa, 72 h
Outline: (§1)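 Cells grown as monolayers in DMEM with 10% FBS, 2 mM L-glutamine, penicillin/streptomycin, 37 °C, 5% CO2. Seeded at 5000/well on day 0. Compounds added after 24 h as five serial dilutions (0,01 to 100 µM), DMSO ≤0.1%, then 72 h. MTT read-out converted to percentage growth. IC50 by linear regression; quadruplicates in three experiments.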

HepG2 [1] = test: Antiproliferative activity against human HepG2 cells assessed as inhibition of cell proliferation after 72 hrs by MTT assay; format: functional, cell-based; details: for IC50: HepG2, 72 h; outline: as §1
[2] = Antiproliferative activity against human WI38 cells assessed as inhibition of cell proliferation after 72 hrs by MTT assay; format: cell-based, WI-38; outline: as §1
[3] = (§2) Antiproliferative activity against human SW620 cells assessed as inhibition of cell proliferation after 72 hrs by MTT assay; format: functional, cell-based, SW-620; details: Homo sapiens, SW-620, 72 h; outline: as §1
SW-620 = test: as §2; format: functional, cell-based; outline: as §1
[4] = target: T1, DNA topoisomerase 1 (Homo sapiens) (UniProt P11387); test: Inhibition of human topoisomerase 1 assessed as topoisomerase poison activity by measuring generation of open circular DNA using supercoiled pUC19 DNA at 5 to 50 uM by agarose gel electrophoresis
T1 sequence (whole entry): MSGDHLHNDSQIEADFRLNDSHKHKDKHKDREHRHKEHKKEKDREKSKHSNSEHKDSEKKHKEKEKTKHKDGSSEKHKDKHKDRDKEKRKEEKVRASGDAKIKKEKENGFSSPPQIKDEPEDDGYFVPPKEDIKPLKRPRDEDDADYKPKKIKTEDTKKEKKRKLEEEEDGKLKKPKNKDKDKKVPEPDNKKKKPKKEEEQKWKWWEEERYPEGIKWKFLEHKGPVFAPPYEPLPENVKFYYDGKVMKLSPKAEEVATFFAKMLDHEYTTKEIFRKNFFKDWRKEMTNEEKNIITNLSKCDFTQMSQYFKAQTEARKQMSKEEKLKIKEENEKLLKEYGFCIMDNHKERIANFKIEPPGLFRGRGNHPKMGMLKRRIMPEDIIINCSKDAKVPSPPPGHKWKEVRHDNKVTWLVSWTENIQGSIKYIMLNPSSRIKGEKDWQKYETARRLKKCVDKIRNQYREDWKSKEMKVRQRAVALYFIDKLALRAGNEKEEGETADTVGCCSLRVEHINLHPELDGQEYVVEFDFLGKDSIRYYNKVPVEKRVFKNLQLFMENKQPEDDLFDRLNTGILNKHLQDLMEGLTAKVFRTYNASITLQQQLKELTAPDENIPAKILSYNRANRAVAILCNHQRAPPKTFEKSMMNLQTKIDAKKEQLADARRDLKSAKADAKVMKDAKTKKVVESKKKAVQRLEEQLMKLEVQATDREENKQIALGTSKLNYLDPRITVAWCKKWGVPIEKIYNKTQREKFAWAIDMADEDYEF
Outline: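 Supercoiled pUC19 plasmid was incubated with human topoisomerase I and graded compound concentrations. Reactions were stopped with SDS and proteinase K. DNA forms were resolved on 1% agarose in TBE (2 h, 120 V), post-stained with ethidium bromide and photographed under UV. Poisoning was read as appearance of nicked DNA, with camptothecin as the positive control.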

[5] = Binding affinity to pBluescript 265 bp DNA fragment (unknown origin) assessed binding to TTGT) sequence at 1 to 25 uM incubated for 15 mins by DNase-1 foot printing assay
Outline: (§3)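 265 bp EcoRI/PvuII fragment of pBluescript, 3'-end labelled with α[32P]-dATP, incubated with compound (up to 50 µM) for 15 min at 37 °C, then mildly digested with DNase I. Run on 8% denaturing polyacrylamide/8 M urea gels and imaged by phosphor screen. Base positions assigned against a DMS/piperidine G-track.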

[6] = Binding affinity to pBluescript 265 bp DNA fragment (unknown origin) assessed binding to ACAA sequence at 1 to 25 uM incubated for 15 mins by DNase-1 foot printing assay; outline: as §3
[7] = Binding affinity to pBluescript 265 bp DNA fragment (unknown origin) assessed binding to AT-rich ATTA sequence at 1 to 25 uM incubated for 15 mins by DNase-1 foot printing assay; outline: as §3
Calf thymus DNA [8] = test: Binding affinity to calf thymus DNA at 50 uM circular dichroism spectroscopy; format: nucleic-acid assay; details: Bos taurus
Outline: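 CD spectra recorded from 480 to 230 nm, 10 mm path, 20 °C, in BPE buffer. CT-DNA (50 µM) incubated with compound rising from 1 to 60 µM or to 80 µM. Compound without DNA served as the control for intrinsic CD.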

MCF7 = test: Antiproliferative activity against human MCF7 cells assessed as inhibition of cell proliferation after 72 hrs by MTT assay; format: functional, cell-based; details: for IC50: Homo sapiens, MCF7, 72 h; outline: as §1
[9] = Binding affinity to pBluescript 265 bp DNA fragment (unknown origin) assessed binding to AT-rich AATT sequence at 1 to 25 uM incubated for 15 mins by DNase-1 foot printing assay; outline: as §3
Calf thymus DNA [10] = test: Binding affinity to calf thymus DNA assessed as change in melting temperature at drug/ base pair ratio of 0.25 by spectrophotometry; format: nucleic-acid assay; details: Bos taurus
Outline: (§4)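 CT-DNA absorbance followed at 260 nm from 20 to 100 °C, rising 1 °C per min, in BPE buffer, with or without compound at drug/base-pair ratio 0.25 or 0.5. Tm taken as midpoint of the hyperchromic transition from first-derivative plots. ΔTm is Tm with compound minus Tm of DNA alone.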

Calf thymus DNA [11] = test: Binding affinity to calf thymus DNA assessed as change in melting temperature at drug/ base pair ratio of 0.5 by spectrophotometry; format: nucleic-acid assay; details: Bos taurus; outline: as §4
Nucleic Acid = test: Induction of DNA intercalation in supercoiled pUC19 DNA in presence of human topoisomerase 1 assessed as effect on topoisomerase 1-mediated DNA relaxation at 50 uM by agarose gel electrophoresis; format: nucleic-acid assay; details: Escherichia coli
Outline: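 Supercoiled pUC19 incubated with human topoisomerase I and graded compound concentrations. Stopped with SDS/proteinase K. DNA forms resolved on 1% agarose in TBE, 2 h at 120 V, stained post-run with ethidium bromide and viewed under UV. Camptothecin was the topo I poison control.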

HepG2 [12] = test: Induction of cell cycle arrest on human HepG2 cells assessed as accumulation at subG1 phase at 25 uM after 24 hrs by propidium iodide staining based flow cytometry (reference value: 4.8 +/- 0.6%); format: functional
Outline: (§5)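 HepG2 or SW620 cells were seeded at 25000 per well. After 24 h they were treated, then harvested 24 or 48 h later. Attached cells were trypsinized, pooled with floating cells, PBS-washed and fixed in 70% ethanol. Cells were stained with PI 1 µg/mL plus RNase A 0.2 µg/mL, and 10 000 events were acquired by flow cytometry. Phase percentages come from DNA histograms, in duplicate, with ANOVA at p < 0.05.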

HepG2 [13] = test: Induction of cell cycle arrest on human HepG2 cells assessed as accumulation at subG1 phase at 25 uM after 48 hrs by propidium iodide staining based flow cytometry (reference value: 1.9%); format: functional; outline: as §5
HepG2 [14] = test: Induction of cell cycle arrest on human HepG2 cells assessed as accumulation at subG1 phase at 10 uM after 24 hrs by propidium iodide staining based flow cytometry (reference value: 4.8 +/- 0.6%); format: functional; outline: as §5
HepG2 [15] = test: Induction of cell cycle arrest on human HepG2 cells assessed as accumulation at G1 phase at 25 uM after 24 hrs by propidium iodide staining based flow cytometry (reference value: 61.4 +/- 2.0%); format: functional
HepG2 [16] = test: Induction of cell cycle arrest on human HepG2 cells assessed as accumulation at G1 phase at 10 uM after 24 hrs by propidium iodide staining based flow cytometry (reference value: 61.4 +/- 2.0%); format: functional
HepG2 [17] = test: Induction of cell cycle arrest on human HepG2 cells assessed as accumulation at G2/M phase at 25 uM after 24 hrs by propidium iodide staining based flow cytometry (reference value: 26.6 +/- 12.2%); format: functional
HepG2 [18] = test: Induction of cell cycle arrest on human HepG2 cells assessed as accumulation at S phase at 25 uM after 48 hrs by propidium iodide staining based flow cytometry (reference value: 6.8 +/- 5.3%); format: functional; outline: as §5
HepG2 [19] = test: Induction of cell cycle arrest on human HepG2 cells assessed as accumulation at G2/M phase at 25 uM after 48 hrs by propidium iodide staining based flow cytometry (reference value: 31.1 +/- 0.4%); format: functional
HepG2 [20] = test: Induction of cell cycle arrest on human HepG2 cells assessed as accumulation at G2/M phase at 10 uM after 24 hrs by propidium iodide staining based flow cytometry (reference value: 26.6 +/- 12.2%); format: functional
HepG2 [21] = test: Induction of cell cycle arrest on human HepG2 cells assessed as accumulation at subG1 phase at 10 uM after 48 hrs by propidium iodide staining based flow cytometry (reference value: 1.9%); format: functional; outline: as §5
BJ = test: Antiproliferative activity against human BJ cells assessed as inhibition of cell proliferation after 72 hrs by MTT assay; format: cell-based; details: 72 h; outline: as §1
HepG2 [22] = test: Induction of cell cycle arrest on human HepG2 cells assessed as accumulation at S phase at 25 uM after 24 hrs by propidium iodide staining based flow cytometry (reference value: 12.0 +/- 10.2%); format: functional; outline: as §5
HepG2 [23] = test: Induction of cell cycle arrest on human HepG2 cells assessed as accumulation at G1 phase at 10 uM after 48 hrs by propidium iodide staining based flow cytometry (reference value: 62.1 +/- 4.9%); format: functional
HepG2 [24] = test: Induction of cell cycle arrest on human HepG2 cells assessed as accumulation at G1 phase at 25 uM after 48 hrs by propidium iodide staining based flow cytometry (reference value: 62.1 +/- 4.9%); format: functional
HepG2 [25] = test: Induction of apoptosis in human HepG2 cells assessed as enlarged cells level at 25 uM after 24 hrs by Annexin V-Fluos staining based fluorescent microscopy; format: functional, cell-based
Outline: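 Cells seeded on chamber slides at 4000 per well and treated 24 h (HepG2 at 25 or 50 µM; SW620 at 50 µM). Incubated 15 min with Annexin V-Fluos reagent plus propidium iodide, washed in PBS, and examined by fluorescence microscopy for morphology and labelling.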

HepG2 [26] = test: Induction of cell cycle arrest on human HepG2 cells assessed as accumulation at G2/M phase at 10 uM after 48 hrs by propidium iodide staining based flow cytometry (reference value: 31.1 +/- 0.4%); format: functional
HepG2 [27] = test: Induction of cell cycle arrest on human HepG2 cells assessed as accumulation at S phase at 10 uM after 24 hrs by propidium iodide staining based flow cytometry (reference value: 12.0 +/- 10.2%); format: functional
HepG2 [28] = test: Induction of cell cycle arrest on human HepG2 cells assessed as accumulation at S phase at 10 uM after 48 hrs by propidium iodide staining based flow cytometry (reference value: 6.8 +/- 5.3%); format: functional

IC50 (HeLa): > 100 µM
IC50 (HepG2 [1]): 62.2 µM
Activity [5]: Active
Activity [6]: Active
Activity [7]: Active
Activity (Calf thymus DNA [8]): Active
IC50 (MCF7): 53.4 µM
Activity [9]: Active
ΔTm (Calf thymus DNA [10]): 6.3 °C
ΔTm (Calf thymus DNA [11]): 11.3 °C
Activity (Nucleic Acid): inactive
Structure (SMILES): CC(C)NC(=N)c1ccc(/N=C2\c3ccccc3CN2c2ccc(C(=N)NC(C)C)cc2)cc1.Cl
inhibition (HeLa): Dose-dependent effect
inhibition (HepG2 [1]): Dose-dependent effect
IC50 ([2]; Homo sapiens, WI-38, 72 h): 53.9 µM
inhibition (INH) ([2]; human, wi-38, 72 h): Dose-dependent effect
IC50 [3]: > 100 µM
inhibition (SW-620): Dose-dependent effect
inhibition [4]: inactive
inhibition (MCF7): Dose-dependent effect

IC50 (HeLa): 50 µM
IC50 (HepG2 [1]): 4.68 µM
IC50 (MCF7): 46.1 µM
Structure (SMILES): N#Cc1ccc(/N=C2\c3ccccc3CN2c2ccc(C#N)cc2)cc1
inhibition (HeLa): Dose-dependent effect
Activity (HepG2 [12]): 15.7%
Activity (HepG2 [13]): 5.7%
inhibition (HepG2 [1]): Dose-dependent effect
IC50 [3]: 77.2 µM
inhibition (SW-620): Dose-dependent effect
Activity (HepG2 [14]): 13.3%
Activity (HepG2 [15]): 45.9%
Activity (HepG2 [16]): 54.1%
inhibition [4]: inactive
Activity (HepG2 [17]): 37.3%
Activity (HepG2 [18]): 0%
Activity (HepG2 [19]): 100%
Activity (HepG2 [20]): 19.2%
Activity (HepG2 [21]): 5.2%
IC50 (BJ; Homo sapiens, BJ): 75.2 µM
inhibition (INH) (BJ; human, bj): Dose-dependent effect
Activity (HepG2 [22]): 16.8%
inhibition (MCF7): Dose-dependent effect
Activity (HepG2 [23]): 0%
Activity (HepG2 [24]): 0%
Activity (HepG2 [25]): Active
Activity (HepG2 [26]): 100%
Activity (HepG2 [27]): 26.7%
Activity (HepG2 [28]): 0%

Source: ChEMBL document CHEMBL3352181, “Novel phenyl and pyridyl substituted derivatives of isoindolines: Synthesis, antitumor activity and DNA binding features” (Eur J Med Chem, 2014)
